Data taken from ChEMBL document CHEMBL2424530, “Synthesis, biological evaluation and molecular docking studies of pyrazole derivatives coupling with a thiourea moiety as novel CDKs inhibitors” (Eur J Med Chem, 2013).

What was measured:
[1] = Cytotoxicity against human H460 cells assessed as growth inhibition after 24 to 48 hrs by CCK8 assay; type: functional, cell-based; settings: NCI-H460
Method in brief: (§1)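 CCK8 proliferation assay: 1-5 × 10³ cells per well grew for 12 h, then were exposed to increasing compound concentrations in 10% FBS for 24 or 48 h. CCK8 dye was added for 1-2 h and plates were read on a multilabel counter. Percent inhibition or IC₅₀ was calculated against DMSO-treated control wells.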

A549 [2] = test: Cytotoxicity against human A549 cells assessed as growth inhibition after 24 to 48 hrs by CCK8 assay; type: functional, cell-based; method in brief: as §1
[3] = target: Cyclin-dependent kinase 2 (Homo sapiens, UniProt P24941); test: Inhibition of human N-terminal hexahistidine-tagged CDK2 expressed in baculovirus infected Sf21 cells using histone H1 as substrate after 10 mins in presence of [gamma-32P]-ATP
MCF7 = test: Cytotoxicity against human MCF7 cells assessed as growth inhibition after 24 to 48 hrs by CCK8 assay; type: functional, cell-based; method in brief: as §1
[4] = target: Cyclin-dependent kinase 1 (Homo sapiens, UniProt P06493); test: Inhibition of CDK1 (unknown origin) using histone H1 as substrate after 10 mins in presence of [gamma-32P]-ATP
Cyclin-dependent kinase 1, sequence (P06493 whole entry): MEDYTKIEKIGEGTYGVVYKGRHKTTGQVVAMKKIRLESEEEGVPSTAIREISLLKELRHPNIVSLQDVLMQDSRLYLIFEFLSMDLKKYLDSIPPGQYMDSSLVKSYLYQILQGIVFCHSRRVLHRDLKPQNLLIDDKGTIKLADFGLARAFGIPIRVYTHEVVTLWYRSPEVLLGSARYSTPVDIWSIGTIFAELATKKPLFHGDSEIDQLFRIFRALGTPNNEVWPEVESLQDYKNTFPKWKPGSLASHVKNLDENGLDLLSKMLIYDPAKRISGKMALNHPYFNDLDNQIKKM
Method in brief: (§2)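 Radiometric kinase reaction in 50 mM Tris-HCl with ATP plus γ-³²P ATP, 10 mM MgCl₂, 5 mM DTT and histone H1 substrate. It ran 10 min with inhibitor and was stopped with 30% phosphoric acid. Mixtures were spotted on P81 paper and washed five times with 10 mM Tris-HCl (pH 8.0)/0.1 M NaCl. Spot radioactivity was imaged, and IC₅₀ was the concentration giving 50% inhibition.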

[5] = target: Vascular endothelial growth factor receptor 2 (Homo sapiens, UniProt P35968); test: Inhibition of human VEGFR2 tyrosine kinase domain (Asp807 to Val1356) using poly-(Glu4-Tyr) as substrate incubated for 15 mins prior to ATP addition measured after 40 mins by DELFIA
Vascular endothelial growth factor receptor 2, sequence (P35968 whole entry, the tested form may be a part): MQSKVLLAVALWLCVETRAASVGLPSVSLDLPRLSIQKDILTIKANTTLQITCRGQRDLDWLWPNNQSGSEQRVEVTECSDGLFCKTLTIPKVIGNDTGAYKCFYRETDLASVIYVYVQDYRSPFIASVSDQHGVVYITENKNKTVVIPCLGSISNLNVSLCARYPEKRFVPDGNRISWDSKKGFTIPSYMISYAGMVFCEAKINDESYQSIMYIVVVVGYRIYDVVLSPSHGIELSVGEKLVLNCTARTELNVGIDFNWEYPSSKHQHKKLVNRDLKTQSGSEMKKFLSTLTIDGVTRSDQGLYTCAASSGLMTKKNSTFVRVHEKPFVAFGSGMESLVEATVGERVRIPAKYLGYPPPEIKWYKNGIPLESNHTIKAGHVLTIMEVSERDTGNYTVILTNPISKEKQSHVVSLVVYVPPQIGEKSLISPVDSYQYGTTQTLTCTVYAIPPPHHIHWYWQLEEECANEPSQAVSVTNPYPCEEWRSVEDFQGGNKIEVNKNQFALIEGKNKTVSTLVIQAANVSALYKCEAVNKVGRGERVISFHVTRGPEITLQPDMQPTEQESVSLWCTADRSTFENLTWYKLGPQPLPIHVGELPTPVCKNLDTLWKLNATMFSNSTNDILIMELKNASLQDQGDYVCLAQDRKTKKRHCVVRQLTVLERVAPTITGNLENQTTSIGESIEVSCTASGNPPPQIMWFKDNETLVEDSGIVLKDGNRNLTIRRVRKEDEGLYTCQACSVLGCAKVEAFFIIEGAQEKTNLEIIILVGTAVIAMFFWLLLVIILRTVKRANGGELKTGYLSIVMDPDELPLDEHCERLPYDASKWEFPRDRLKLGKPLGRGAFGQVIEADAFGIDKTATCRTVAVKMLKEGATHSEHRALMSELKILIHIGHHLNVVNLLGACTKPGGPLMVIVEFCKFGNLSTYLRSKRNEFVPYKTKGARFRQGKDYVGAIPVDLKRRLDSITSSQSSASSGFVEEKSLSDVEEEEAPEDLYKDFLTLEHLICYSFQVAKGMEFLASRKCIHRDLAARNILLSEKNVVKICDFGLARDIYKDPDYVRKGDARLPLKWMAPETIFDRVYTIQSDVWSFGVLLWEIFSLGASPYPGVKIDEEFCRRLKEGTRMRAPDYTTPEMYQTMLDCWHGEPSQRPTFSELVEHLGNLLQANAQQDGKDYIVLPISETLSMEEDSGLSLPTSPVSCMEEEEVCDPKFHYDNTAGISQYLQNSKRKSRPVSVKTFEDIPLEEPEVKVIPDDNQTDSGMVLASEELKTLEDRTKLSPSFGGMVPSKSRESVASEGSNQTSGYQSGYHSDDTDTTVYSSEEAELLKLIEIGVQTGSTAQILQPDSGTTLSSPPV

[6] = target: Cyclin-dependent kinase 4 (Homo sapiens, UniProt P11802); test: Inhibition of CDK4 (unknown origin) using histone H1 as substrate after 10 mins in presence of [gamma-32P]-ATP; method in brief: as §2
Cyclin-dependent kinase 4, sequence (P11802 whole entry): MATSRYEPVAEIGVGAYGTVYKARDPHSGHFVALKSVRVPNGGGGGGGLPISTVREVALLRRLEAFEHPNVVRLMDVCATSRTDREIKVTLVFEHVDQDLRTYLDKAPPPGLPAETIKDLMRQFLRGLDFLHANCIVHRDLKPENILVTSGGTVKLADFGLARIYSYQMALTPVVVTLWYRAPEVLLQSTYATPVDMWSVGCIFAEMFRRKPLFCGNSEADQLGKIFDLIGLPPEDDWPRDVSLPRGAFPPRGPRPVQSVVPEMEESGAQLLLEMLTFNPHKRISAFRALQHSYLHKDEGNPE

[7] = target: Cyclin-dependent kinase 7 (Homo sapiens, UniProt P50613); test: Inhibition of CDK7 (unknown origin) using histone H1 as substrate after 10 mins in presence of [gamma-32P]-ATP; method in brief: as §2
Cyclin-dependent kinase 7, sequence (P50613 whole entry): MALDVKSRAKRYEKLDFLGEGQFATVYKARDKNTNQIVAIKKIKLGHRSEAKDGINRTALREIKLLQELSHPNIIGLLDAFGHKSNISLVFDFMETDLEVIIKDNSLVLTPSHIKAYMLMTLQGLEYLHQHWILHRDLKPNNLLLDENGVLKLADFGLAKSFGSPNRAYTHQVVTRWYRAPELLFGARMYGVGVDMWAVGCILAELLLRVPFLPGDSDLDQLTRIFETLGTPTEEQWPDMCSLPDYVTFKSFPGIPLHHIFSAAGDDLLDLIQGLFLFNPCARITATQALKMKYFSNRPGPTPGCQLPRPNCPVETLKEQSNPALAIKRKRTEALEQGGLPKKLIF

[8] = target: Cyclin-dependent kinase 5 (Homo sapiens, UniProt Q00535); test: Inhibition of CDK5 (unknown origin) using histone H1 as substrate after 10 mins in presence of [gamma-32P]-ATP; method in brief: as §2
Cyclin-dependent kinase 5, sequence (Q00535 whole entry, the tested form may be a part): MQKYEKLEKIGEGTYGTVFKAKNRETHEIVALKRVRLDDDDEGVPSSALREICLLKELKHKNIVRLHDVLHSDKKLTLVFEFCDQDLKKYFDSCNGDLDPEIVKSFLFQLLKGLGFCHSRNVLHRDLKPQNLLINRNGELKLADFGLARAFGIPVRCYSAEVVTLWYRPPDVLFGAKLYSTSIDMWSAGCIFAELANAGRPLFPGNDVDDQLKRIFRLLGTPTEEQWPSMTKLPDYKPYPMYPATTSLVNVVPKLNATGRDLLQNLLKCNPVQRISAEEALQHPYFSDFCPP

[9] = target: Epidermal growth factor receptor (Homo sapiens, UniProt P00533); test: Inhibition of human C-terminal EGFR tyrosine kinase domain
Epidermal growth factor receptor, sequence (P00533 whole entry, the tested form may be a part): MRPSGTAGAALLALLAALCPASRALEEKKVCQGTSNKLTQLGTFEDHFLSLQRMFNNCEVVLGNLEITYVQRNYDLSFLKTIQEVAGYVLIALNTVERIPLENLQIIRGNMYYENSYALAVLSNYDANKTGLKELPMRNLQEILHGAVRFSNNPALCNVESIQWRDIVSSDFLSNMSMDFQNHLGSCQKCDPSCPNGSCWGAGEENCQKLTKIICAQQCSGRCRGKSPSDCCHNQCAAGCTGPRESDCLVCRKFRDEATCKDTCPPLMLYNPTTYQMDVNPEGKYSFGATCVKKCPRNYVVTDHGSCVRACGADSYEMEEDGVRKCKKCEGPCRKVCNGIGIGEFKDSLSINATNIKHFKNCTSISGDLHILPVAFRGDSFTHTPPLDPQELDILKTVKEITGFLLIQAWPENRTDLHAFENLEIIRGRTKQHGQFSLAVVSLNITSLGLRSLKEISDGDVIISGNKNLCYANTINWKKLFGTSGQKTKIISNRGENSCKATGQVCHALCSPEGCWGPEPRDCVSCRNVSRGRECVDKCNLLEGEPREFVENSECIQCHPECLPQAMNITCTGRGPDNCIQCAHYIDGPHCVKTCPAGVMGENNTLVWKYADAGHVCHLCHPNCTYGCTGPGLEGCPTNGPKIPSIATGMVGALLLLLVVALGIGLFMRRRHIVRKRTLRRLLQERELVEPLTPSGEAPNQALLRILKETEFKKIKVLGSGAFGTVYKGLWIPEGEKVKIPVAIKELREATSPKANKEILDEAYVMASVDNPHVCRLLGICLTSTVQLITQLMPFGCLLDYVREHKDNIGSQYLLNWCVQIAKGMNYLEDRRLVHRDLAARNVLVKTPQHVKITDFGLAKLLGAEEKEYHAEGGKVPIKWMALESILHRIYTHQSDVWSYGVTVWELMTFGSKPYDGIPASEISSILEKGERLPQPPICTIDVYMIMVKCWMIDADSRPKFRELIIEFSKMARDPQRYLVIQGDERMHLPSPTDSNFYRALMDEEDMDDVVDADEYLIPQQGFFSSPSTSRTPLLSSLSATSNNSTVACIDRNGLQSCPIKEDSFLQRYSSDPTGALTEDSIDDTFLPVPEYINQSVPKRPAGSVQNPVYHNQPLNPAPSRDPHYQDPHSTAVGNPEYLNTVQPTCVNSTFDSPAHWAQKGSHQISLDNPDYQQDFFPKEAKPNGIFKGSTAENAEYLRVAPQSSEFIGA

[10] = target: Cyclin-dependent kinase 6 (Homo sapiens, UniProt Q00534); test: Inhibition of CDK6 (unknown origin) using histone H1 as substrate after 10 mins in presence of [gamma-32P]-ATP; method in brief: as §2
Cyclin-dependent kinase 6, sequence (Q00534 whole entry): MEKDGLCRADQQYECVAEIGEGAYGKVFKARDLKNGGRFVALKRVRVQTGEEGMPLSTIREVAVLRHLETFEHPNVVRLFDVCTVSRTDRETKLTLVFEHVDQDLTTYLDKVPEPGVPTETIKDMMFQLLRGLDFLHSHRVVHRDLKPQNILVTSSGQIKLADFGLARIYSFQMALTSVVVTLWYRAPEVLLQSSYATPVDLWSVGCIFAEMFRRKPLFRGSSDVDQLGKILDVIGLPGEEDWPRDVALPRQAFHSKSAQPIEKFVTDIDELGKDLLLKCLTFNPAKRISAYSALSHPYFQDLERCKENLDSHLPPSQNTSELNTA

A549 [11] = test: Cell cycle arrest in human A549 cells assessed as accumulation at G0/G1 phase after 36 hrs by propidium iodide staining-based FACS flow cytometric analysis; type: functional
A549 [12] = test: Cell cycle arrest in human A549 cells assessed as accumulation at S phase at 0.5 uM after 36 hrs by propidium iodide staining-based FACS flow cytometric analysis (reference value: 40.84%); type: functional
A549 [13] = test: Cell cycle arrest in human A549 cells assessed as accumulation at S phase at 1 uM after 36 hrs by propidium iodide staining-based FACS flow cytometric analysis (reference value: 40.84%); type: functional
A549 [14] = test: Cell cycle arrest in human A549 cells assessed as accumulation at G0/G1 phase at 0.5 uM after 36 hrs by propidium iodide staining-based FACS flow cytometric analysis (reference value: 57.07%); type: functional
A549 [15] = test: Cell cycle arrest in human A549 cells assessed as accumulation at subG0 phase at 0.5 uM after 36 hrs by propidium iodide staining-based FACS flow cytometric analysis relative to control; type: functional
A549 [16] = test: Cell cycle arrest in human A549 cells assessed as accumulation at G2/M phase at 2 uM after 36 hrs by propidium iodide staining-based FACS flow cytometric analysis (reference value: 2.09%); type: functional
A549 [17] = test: Cell cycle arrest in human A549 cells assessed as accumulation at S phase at 2 uM after 36 hrs by propidium iodide staining-based FACS flow cytometric analysis (reference value: 40.84%); type: functional
A549 [18] = test: Cell cycle arrest in human A549 cells assessed as accumulation at G2/M phase at 1 uM after 36 hrs by propidium iodide staining-based FACS flow cytometric analysis (reference value: 2.09%); type: functional
A549 [19] = test: Cell cycle arrest in human A549 cells assessed as accumulation at G0/G1 phase at 1 uM after 36 hrs by propidium iodide staining-based FACS flow cytometric analysis (reference value: 57.07%); type: functional
A549 [20] = test: Cell cycle arrest in human A549 cells assessed as accumulation at subG0 phase at 2 uM after 36 hrs by propidium iodide staining-based FACS flow cytometric analysis relative to control; type: functional
A549 [21] = test: Cell cycle arrest in human A549 cells assessed as accumulation at G0/G1 phase at 2 uM after 36 hrs by propidium iodide staining-based FACS flow cytometric analysis (reference value: 57.07%); type: functional
A549 [22] = test: Cell cycle arrest in human A549 cells assessed as accumulation at subG0 phase at 1 uM after 36 hrs by propidium iodide staining-based FACS flow cytometric analysis relative to control; type: functional
A549 [23] = test: Cell cycle arrest in human A549 cells assessed as accumulation at G2/M phase at 0.5 uM after 36 hrs by propidium iodide staining-based FACS flow cytometric analysis (reference value: 2.09%); type: functional

| Compound | IC50 [3] [µM] | IC50 [1] [µM] | IC50 (A549 [2]) [µM] | IC50 (MCF7) [µM] | also measured |
| --- | --- | --- | --- | --- | --- |
| Cc1ccc(-c2nn(-c3ccccc3)cc2C(=O)NC(=S)Nc2ccc(F)cc2)cc1 | 0.041 | 3.98 | 3.42 | 6.42 |  |
| COc1ccc(NC(=S)NC(=O)c2cn(-c3ccccc3)nc2-c2ccc(F)cc2)cc1 | 0.036 | 2.86 | 1.98 | 4.89 | IC50 [4]: 0.569 µM; IC50 [5]: > 5 µM; IC50 [6]: 0.039 µM; IC50 [7]: 1.64 µM; IC50 [8]: 1.18 µM; IC50 [9]: > 5 µM; IC50 [10]: 0.033 µM |
| Cc1ccc(-c2nn(-c3ccccc3)cc2C(=O)NC(=S)Nc2ccc(Cl)cc2)cc1 | 0.063 | 3.65 | 3.17 | 6.21 |  |
| O=C(NC(=S)Nc1ccc(F)cc1)c1cn(-c2ccccc2)nc1-c1ccccc1 | 0.075 | 4.21 | 3.5 | 6.82 |  |
| COc1ccc(NC(=S)NC(=O)c2cn(-c3ccccc3)nc2-c2ccc(Cl)cc2)cc1 | 0.037 | 3.01 | 2.27 | 5.24 | IC50 [4]: 0.571 µM; IC50 [5]: > 5 µM; IC50 [6]: 0.04 µM; IC50 [7]: 1.65 µM; IC50 [8]: 1.36 µM; IC50 [9]: > 5 µM; IC50 [10]: 0.042 µM |
| Cn1cnc2c(NCc3ccccc3)nc(NCCO)nc21 [OLOMOUCINE] |  | 132 | 130 | 142 |  |
| O=C(NC(=S)Nc1ccc(F)cc1)c1cn(-c2ccccc2)nc1-c1ccc(Cl)cc1 | 0.059 | 3.64 | 3.98 | 5.99 |  |
| O=C(NC(=S)Nc1ccc(Cl)cc1)c1cn(-c2ccccc2)nc1-c1ccc(F)cc1 | 0.044 | 3.09 | 2.99 | 5.47 |  |
| O=C(NC(=S)Nc1ccc(Cl)cc1)c1cn(-c2ccccc2)nc1-c1ccccc1 | 0.071 | 4.02 | 3.2 | 6.23 |  |
| COc1ccc(NC(=S)NC(=O)c2cn(-c3ccccc3)nc2-c2ccccc2)cc1 | 0.056 | 3.54 | 2.5 | 5.46 | IC50 [4]: 0.61 µM; IC50 [5]: > 5 µM; IC50 [6]: 0.042 µM; IC50 [7]: 1.88 µM; IC50 [8]: 1.5 µM; IC50 [9]: > 5 µM; IC50 [10]: 0.05 µM |
| Cc1ccc(NC(=S)NC(=O)c2cn(-c3ccccc3)nc2-c2ccc(Cl)cc2)cc1 | 0.042 | 3.12 | 2.69 | 5.98 |  |
| COc1ccc(-c2nn(-c3ccccc3)cc2C(=O)NC(=S)Nc2ccc(Cl)cc2)cc1 | 0.03 | 3.01 | 1.31 | 4.76 |  |
| COc1ccc(-c2nn(-c3ccccc3)cc2C(=O)NC(=S)Nc2ccc(C)cc2)cc1 | 0.029 | 2.88 | 1.25 | 4.63 |  |

The next lines start with results.

| IC50 [3] [µM] | Compound | IC50 [1] [µM] | IC50 (A549 [2]) [µM] | IC50 (MCF7) [µM] | also measured |
| --- | --- | --- | --- | --- | --- |
| 0.049 | O=C(NC(=S)Nc1ccc(F)cc1)c1cn(-c2ccccc2)nc1-c1ccc(F)cc1 | 3.24 | 3.54 | 5.61 |  |
| 0.047 | COc1ccc(NC(=S)NC(=O)c2cn(-c3ccccc3)nc2-c2ccc(C)cc2)cc1 | 3.24 | 2.39 | 5.12 | IC50 [4]: 0.584 µM; IC50 [5]: > 5 µM; IC50 [6]: 0.04 µM; IC50 [7]: 1.79 µM; IC50 [8]: 1.42 µM; IC50 [9]: > 5 µM; IC50 [10]: 0.043 µM |
| 0.025 | COc1ccc(NC(=S)NC(=O)c2cn(-c3ccccc3)nc2-c2ccc(OC)cc2)cc1 | 2.57 | 0.75 | 4.21 | Activity (A549 [11]): Dose-dependent effect; Activity (A549 [12]): 32.47%; Activity (A549 [13]): 34.48%; Activity (A549 [14]): 59.49%; Activity (A549 [15]): 0%; Activity (A549 [16]): 7.52%; IC50 [4]: 0.522 µM; IC50 [5]: > 5 µM; IC50 [6]: 0.035 µM; Activity (A549 [17]): 28.48%; Activity (A549 [18]): 2.99%; IC50 [7]: 1.42 µM; IC50 [8]: 1.09 µM; Activity (A549 [19]): 62.53%; Activity (A549 [20]): 0%; IC50 [9]: > 5 µM; IC50 [10]: 0.029 µM; Activity (A549 [21]): 64%; Activity (A549 [22]): 0%; Activity (A549 [23]): 8.04% |
| 0.058 | O=C(NC(=S)Nc1ccc(Cl)cc1)c1cn(-c2ccccc2)nc1-c1ccc(Cl)cc1 | 3.26 | 3.15 | 5.36 |  |
| 0.069 | Cc1ccc(NC(=S)NC(=O)c2cn(-c3ccccc3)nc2-c2ccccc2)cc1 | 3.96 | 2.8 | 5.9 |  |
| 0.052 | Cc1ccc(NC(=S)NC(=O)c2cn(-c3ccccc3)nc2-c2ccc(C)cc2)cc1 | 3.76 | 2.83 | 5.66 |  |
| 0.032 | COc1ccc(-c2nn(-c3ccccc3)cc2C(=O)NC(=S)Nc2ccc(F)cc2)cc1 | 3.05 | 1.43 | 4.99 |  |
| 0.043 | Cc1ccc(NC(=S)NC(=O)c2cn(-c3ccccc3)nc2-c2ccc(F)cc2)cc1 | 2.98 | 2.08 | 5.44 |  |
